Activity calls are given as the source filed them. No cut-off for these calls is given here.
Columns and labels:
Lethal factor = target: T1, Lethal factor (Bacillus anthracis, UniProt P15917); assay: Inhibition of N-terminal 6-histine tagged Bacillus anthracis LF 263-C terminal catalytic domain using MCA-KKVYPYPME-Dap(Dnp)-NH2 as substrate after 4 hrs by FRET analysis
T1 sequence (P15917 whole entry): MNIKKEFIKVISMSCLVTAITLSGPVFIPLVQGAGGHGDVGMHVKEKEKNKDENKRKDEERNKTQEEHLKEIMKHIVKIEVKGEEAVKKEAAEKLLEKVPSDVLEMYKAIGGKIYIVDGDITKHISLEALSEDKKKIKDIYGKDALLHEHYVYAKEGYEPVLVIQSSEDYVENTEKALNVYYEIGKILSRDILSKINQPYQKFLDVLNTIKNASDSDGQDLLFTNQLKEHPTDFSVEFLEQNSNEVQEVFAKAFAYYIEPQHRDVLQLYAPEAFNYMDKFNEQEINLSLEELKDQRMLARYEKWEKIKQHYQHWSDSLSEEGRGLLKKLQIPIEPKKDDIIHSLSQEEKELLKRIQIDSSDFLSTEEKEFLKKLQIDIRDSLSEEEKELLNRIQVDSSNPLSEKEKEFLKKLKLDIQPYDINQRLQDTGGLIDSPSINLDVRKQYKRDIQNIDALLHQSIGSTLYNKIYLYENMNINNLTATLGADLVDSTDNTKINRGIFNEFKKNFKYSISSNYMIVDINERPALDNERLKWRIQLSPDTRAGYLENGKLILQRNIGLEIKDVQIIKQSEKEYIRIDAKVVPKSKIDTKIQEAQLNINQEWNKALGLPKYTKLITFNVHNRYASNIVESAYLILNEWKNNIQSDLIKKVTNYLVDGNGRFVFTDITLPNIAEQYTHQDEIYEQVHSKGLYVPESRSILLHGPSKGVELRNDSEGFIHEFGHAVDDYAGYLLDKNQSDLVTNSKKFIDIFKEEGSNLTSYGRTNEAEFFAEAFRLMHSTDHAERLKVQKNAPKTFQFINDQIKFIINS

[1] = Stability of the compound in presence of UGT; assay type: ADME
Summary of the method: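 UGT (glucuronidation) stability assay, incubated for 30 min. Result given as percent of compound remaining at t = 30 min.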

Rattus norvegicus [2] = assay: Inhibition of Anthrax LT-induced toxicity in Fischer 344 rat assessed as increase in survival at 5 mg/kg, iv administered 20 to 30 mins after LT challenge; assay type: functional, organism-based; set-up: dose 5 mg/kg
[3] = target: Matrix metalloproteinase-9 (Homo sapiens, UniProt P14780); assay: Inhibition of MMP-9 using OmniMMP as substrate
Plasma = assay: Stability in plasma assessed as compound remaining at 3 hrs; assay type: ADME, cell-free
Summary of the method: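 Compound incubated in plasma. Result given as percent of compound remaining at 3 hours.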

Interstitial collagenase = target: T2, Interstitial collagenase (Homo sapiens, UniProt P03956); assay: Inhibition of MMP-1 using OmniMMP as substrate
T2 sequence (P03956 whole entry): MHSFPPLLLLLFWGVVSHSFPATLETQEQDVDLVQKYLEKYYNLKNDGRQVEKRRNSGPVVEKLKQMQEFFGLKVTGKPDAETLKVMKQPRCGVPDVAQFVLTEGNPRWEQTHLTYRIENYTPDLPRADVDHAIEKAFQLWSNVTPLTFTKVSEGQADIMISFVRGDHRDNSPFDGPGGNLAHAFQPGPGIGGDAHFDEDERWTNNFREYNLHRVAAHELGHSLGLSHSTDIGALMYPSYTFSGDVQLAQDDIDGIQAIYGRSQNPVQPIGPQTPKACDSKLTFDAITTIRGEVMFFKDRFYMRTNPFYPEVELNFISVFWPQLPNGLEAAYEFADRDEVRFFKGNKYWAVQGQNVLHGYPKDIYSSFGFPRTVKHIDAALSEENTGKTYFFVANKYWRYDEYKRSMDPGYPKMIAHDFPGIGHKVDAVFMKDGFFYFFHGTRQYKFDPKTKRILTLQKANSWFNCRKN

[4] = Lipophilicity, Log D of the compound; assay type: physicochemical; conditions: octanol/water
Cytochrome P450 2D6 = Cytochrome P450 2D6 (Homo sapiens, UniProt P10635); assay: Inhibition of CYP2D6; assay type: ADME
[5] = target: Macrophage metalloelastase (Homo sapiens, UniProt P39900); assay: Inhibition of MMP-12 using OmniMMP as substrate
[6] = target: Matrix metalloproteinase-14 (Homo sapiens, UniProt P50281); assay: Inhibition of MMP-14 using OmniMMP as substrate
[7] = Stability in rat liver microsomes assessed as compound remaining at 30 mins; assay type: ADME, Microsome; conditions: read-out: Stability
Summary of the method: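 Compound incubated with rat liver microsomes for 30 min. Result given as percent of parent compound remaining at t = 30 min.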

RAW264.7 = assay: Cytotoxicity against mouse RAW264.7 cells by MTT assay; assay type: cell-based
Rattus norvegicus [8] = assay: Inhibition of Anthrax LT-induced toxicity in Fischer 344 rat assessed as increase in survival at 2.5 mg/kg, iv administered 20 to 30 mins after LT challenge; assay type: functional, organism-based; set-up: dose 2.5 mg/kg
Rattus norvegicus [9] = assay: Inhibition of Anthrax LT-induced toxicity in Fischer 344 rat assessed as increase in survival at 1.25 mg/kg, iv administered 20 to 30 mins after LT challenge; assay type: functional, organism-based; set-up: dose 1.25 mg/kg
Stromelysin-1 = Stromelysin-1 (Homo sapiens, UniProt P08254); assay: Inhibition of MMP-3 using OmniMMP as substrate
Oryctolagus cuniculus [10] = assay: Cmax in NZW rabbit at 10 mg/kg, sc; assay type: ADME, organism-based; set-up: dose 10 mg/kg, route subcutaneous; conditions: in vivo
Summary of the method: (§1)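 Single subcutaneous dose of 10 mg/kg given to NZW rabbits in DMSO:PEG400:pH 6 citrate buffer (2:10:88). Plasma drug levels were followed over time, including a 12 h sample. Tmax, Cmax, terminal (β) half-life and AUC to infinity were derived from the plasma concentration–time profile.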

[11] = Plasma concentration in NZW rabbit at 10 mg/kg, sc at 12 hrs; assay type: ADME, organism-based, Oryctolagus cuniculus; set-up: dose 10 mg/kg, route subcutaneous; summary of the method: as §1
Oryctolagus cuniculus [12] = assay: Terminal half life in NZW rabbit at 10 mg/kg, sc; assay type: ADME, organism-based; set-up: dose 10 mg/kg, route subcutaneous; conditions: in vivo; summary of the method: as §1
Oryctolagus cuniculus [13] = assay: AUC (infinity) in NZW rabbit at 10 mg/kg, sc; assay type: ADME, organism-based, Plasma; set-up: time infinity, dose 10 mg/kg, route subcutaneous; conditions: in vivo; summary of the method: as §1
Oryctolagus cuniculus [14] = assay: Tmax in NZW rabbit at 10 mg/kg, sc; assay type: ADME, organism-based; set-up: dose 10 mg/kg, route subcutaneous; conditions: in vivo; summary of the method: as §1
[15] = target: Voltage-gated inwardly rectifying potassium channel KCNH2 (Homo sapiens, UniProt Q12809); assay: Inhibition of human ERG by fluorescence polarization assay
Sequence of Voltage-gated inwardly rectifying potassium channel KCNH2 (Q12809 whole entry): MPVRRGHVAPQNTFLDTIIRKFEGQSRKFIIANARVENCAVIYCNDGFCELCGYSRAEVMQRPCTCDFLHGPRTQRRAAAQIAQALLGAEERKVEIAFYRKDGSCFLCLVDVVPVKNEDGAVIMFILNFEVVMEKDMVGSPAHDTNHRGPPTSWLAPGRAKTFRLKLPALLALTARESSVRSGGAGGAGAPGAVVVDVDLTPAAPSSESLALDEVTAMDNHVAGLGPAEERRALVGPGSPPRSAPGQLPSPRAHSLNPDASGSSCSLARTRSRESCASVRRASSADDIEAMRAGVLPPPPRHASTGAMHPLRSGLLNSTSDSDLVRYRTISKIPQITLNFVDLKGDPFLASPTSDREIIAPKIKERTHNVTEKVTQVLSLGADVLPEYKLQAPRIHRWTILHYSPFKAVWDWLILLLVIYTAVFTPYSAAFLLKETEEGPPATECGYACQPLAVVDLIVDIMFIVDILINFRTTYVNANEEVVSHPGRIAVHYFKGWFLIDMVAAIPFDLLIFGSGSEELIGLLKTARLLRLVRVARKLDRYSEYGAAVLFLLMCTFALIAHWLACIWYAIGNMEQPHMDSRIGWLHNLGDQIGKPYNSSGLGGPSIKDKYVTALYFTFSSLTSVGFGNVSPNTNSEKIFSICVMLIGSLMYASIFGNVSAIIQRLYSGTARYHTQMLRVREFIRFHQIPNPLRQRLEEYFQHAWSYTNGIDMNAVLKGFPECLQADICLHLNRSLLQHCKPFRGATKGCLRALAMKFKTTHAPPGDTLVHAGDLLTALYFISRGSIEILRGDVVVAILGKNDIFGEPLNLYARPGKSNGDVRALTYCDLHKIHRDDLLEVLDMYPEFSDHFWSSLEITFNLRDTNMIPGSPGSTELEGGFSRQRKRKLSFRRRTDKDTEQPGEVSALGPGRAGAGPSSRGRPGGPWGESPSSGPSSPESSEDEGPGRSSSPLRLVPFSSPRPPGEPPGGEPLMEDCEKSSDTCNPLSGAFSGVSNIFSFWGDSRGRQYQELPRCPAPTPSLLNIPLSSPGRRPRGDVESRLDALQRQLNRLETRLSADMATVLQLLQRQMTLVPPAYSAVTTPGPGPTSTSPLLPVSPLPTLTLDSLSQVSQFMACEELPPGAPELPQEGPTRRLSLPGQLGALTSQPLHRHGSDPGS

Sequence of Stromelysin-1 (P08254 whole entry): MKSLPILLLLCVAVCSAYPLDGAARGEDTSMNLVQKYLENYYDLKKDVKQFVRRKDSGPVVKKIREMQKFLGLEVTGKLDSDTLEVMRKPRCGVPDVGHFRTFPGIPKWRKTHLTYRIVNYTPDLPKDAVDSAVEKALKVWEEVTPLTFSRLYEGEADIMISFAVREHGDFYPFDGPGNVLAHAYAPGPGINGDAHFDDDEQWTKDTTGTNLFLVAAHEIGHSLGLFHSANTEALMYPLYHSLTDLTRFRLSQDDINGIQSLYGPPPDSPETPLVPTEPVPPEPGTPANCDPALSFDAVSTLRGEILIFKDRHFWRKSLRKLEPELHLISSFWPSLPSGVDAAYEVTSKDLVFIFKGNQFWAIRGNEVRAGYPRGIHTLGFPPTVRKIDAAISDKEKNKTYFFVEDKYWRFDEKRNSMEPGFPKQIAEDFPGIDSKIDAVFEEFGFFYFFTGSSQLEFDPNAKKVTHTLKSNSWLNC
Sequence of Cytochrome P450 2D6 (P10635 whole entry): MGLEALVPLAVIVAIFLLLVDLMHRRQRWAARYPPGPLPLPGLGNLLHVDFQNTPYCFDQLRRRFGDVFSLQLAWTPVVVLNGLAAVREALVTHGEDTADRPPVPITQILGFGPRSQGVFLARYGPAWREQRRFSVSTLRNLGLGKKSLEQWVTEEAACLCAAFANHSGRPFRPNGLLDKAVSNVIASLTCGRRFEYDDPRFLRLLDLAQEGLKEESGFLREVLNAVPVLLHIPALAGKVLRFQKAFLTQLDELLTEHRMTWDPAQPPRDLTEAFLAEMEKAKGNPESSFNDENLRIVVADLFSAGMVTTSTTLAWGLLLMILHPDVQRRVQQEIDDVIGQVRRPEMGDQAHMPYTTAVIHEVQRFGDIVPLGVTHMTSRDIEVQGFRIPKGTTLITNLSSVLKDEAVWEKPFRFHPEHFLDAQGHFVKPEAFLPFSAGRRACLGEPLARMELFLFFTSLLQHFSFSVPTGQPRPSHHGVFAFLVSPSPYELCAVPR
Sequence of Macrophage metalloelastase (P39900 whole entry): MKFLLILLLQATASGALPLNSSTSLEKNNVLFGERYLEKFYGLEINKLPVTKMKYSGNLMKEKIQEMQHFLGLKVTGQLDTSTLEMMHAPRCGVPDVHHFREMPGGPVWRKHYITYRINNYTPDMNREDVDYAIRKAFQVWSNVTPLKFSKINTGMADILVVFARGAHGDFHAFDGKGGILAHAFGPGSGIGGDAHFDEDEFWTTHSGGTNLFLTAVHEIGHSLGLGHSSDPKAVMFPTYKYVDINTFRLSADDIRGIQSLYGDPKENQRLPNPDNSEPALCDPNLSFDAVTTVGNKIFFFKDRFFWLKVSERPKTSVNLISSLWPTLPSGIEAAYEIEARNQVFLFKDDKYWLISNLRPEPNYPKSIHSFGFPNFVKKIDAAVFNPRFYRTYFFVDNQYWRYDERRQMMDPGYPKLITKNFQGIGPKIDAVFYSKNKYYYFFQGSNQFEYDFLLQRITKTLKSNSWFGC
Sequence of Matrix metalloproteinase-9 (P14780 whole entry): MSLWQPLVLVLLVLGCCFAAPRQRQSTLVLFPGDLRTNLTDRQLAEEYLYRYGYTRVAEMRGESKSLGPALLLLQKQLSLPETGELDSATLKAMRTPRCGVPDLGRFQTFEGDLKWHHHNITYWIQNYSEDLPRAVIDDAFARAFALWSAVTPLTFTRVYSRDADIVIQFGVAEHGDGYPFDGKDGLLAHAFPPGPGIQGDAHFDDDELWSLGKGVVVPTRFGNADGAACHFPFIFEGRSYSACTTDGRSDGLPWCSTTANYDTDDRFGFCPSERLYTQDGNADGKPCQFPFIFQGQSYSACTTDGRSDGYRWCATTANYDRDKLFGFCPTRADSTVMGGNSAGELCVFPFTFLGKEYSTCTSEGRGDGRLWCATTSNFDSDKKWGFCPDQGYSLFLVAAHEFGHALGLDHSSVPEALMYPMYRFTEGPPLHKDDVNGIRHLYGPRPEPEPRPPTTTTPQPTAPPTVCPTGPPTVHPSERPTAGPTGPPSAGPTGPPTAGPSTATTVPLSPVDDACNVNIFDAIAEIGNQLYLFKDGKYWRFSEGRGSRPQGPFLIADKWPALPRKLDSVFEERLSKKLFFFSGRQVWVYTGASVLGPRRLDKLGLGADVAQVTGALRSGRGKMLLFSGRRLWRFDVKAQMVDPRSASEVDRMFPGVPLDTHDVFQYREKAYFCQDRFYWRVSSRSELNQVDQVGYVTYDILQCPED

Row | SMILES | Ki (Lethal factor) | Stability [1] | Survival increase (active/not active) (Rattus norvegicus [2]) | Ki [3] | Stability (Plasma) | Ki (Interstitial collagenase) | logD [4] | IC50 (Cytochrome P450 2D6) | Ki [5] | Ki [6] | remaining at 0.5 h [7] | CC50 (RAW264.7) | inhibition (Rattus norvegicus [8]) | Ki (Stromelysin-1) | further results
1 | CC[C@H](NCCCC[C@@H](Cc1cc(C)c(F)c(C)c1)C(=O)NO)c1ccc(F)cc1 | 0.11 nM |  |  |  |  |  |  |  |  |  |  |  |  |  | 
2 | CC[C@@H](NCCCC[C@@H](Cc1cc(C)c(F)c(C)c1)C(=O)NO)c1ccc(F)cc1 | 0.04 nM |  |  |  |  |  |  |  |  |  |  |  |  |  | 
3 | CCC(NCCCC[C@@H](Cc1cc(C)c(F)c(C)c1)C(=O)NO)c1ccc(F)cc1 (mixture of isomers) | 0.31 nM | 100% | Active | > 50 µM | 95% | > 50 µM | 2.9 | 0.08 µM | > 50 µM | > 50 µM | 55% | 15 µM | Active | > 50 µM | inhibition (Rattus norvegicus [9]): Active
4 | Cc1cc(C[C@H](CCCCN[C@H](CC(C)C)c2ccc(F)cc2)C(=O)NO)cc(C)c1F | 0.23 nM |  |  |  |  |  |  |  |  |  |  |  |  |  | 
5 | CO[C@H](C[C@H](CCCCNCc1ccc(F)cc1)C(=O)NO)c1ccc(F)cc1 |  | 99% | Active | 21 µM |  | 33 µM | 2.4 |  | 2.3 µM | > 50 µM | 91% | 55 µM |  | > 50 µM | 
6 | Cc1cc(C[C@H](CCCCN[C@H](Cc2ccccc2)c2ccc(F)cc2)C(=O)NO)cc(C)c1F | 0.6 nM |  |  |  |  |  |  |  |  |  |  |  |  |  | 
7 | Cc1cc(C[C@H](CCCCN[C@@H](Cc2ccccc2)c2ccc(F)cc2)C(=O)NO)cc(C)c1F | 2 nM |  |  |  |  |  |  |  |  |  |  |  |  |  | 
8 | CCC(NCCCC[C@@H](C[C@@H](OC)c1ccc(F)cc1)C(=O)NO)c1ccc(F)cc1 (mixture of isomers) | 0.27 nM | 100% | Active | 11 µM | 94% | 47 µM | 2.9 | 0.16 µM | 12 µM | > 50 µM | 75% | 35 µM | Active | 31 µM | Cmax (Oryctolagus cuniculus [10]): 1300 nM; concentration at 12 h [11]: 79 nM; beta t1/2 (Oryctolagus cuniculus [12]): 5.3 h; AUC (Oryctolagus cuniculus [13]): 2637.6 ng·h/mL; Tmax (Oryctolagus cuniculus [14]): 0.3 h
9 | CCC(NCCCC[C@@H](Nc1cc(C)c(F)c(C)c1)C(=O)NO)c1ccc(F)cc1 (mixture of isomers) | 0.17 nM | 74% | Active | > 50 µM | 84% | > 50 µM | 3.3 | 0.24 µM | > 50 µM | > 50 µM | 75% | 32 µM | Active | > 50 µM | IC50 [15]: 0.95 µM; inhibition (Rattus norvegicus [9]): inactive
10 | Cc1cc(C[C@H](CCCCN[C@@H](CC(C)C)c2ccc(F)cc2)C(=O)NO)cc(C)c1F | 1.3 nM |  |  |  |  |  |  |  |  |  |  |  |  |  | 
11 | Cc1cc(C[C@H](CCCCN[C@H](C)c2ccc(F)cc2)C(=O)NO)cc(C)c1F | 0.3 nM |  |  |  |  |  |  |  |  |  |  |  |  |  | 
12 | Cc1cc(O[C@H](CCCCNCc2ccc(F)cc2)C(=O)NO)cc(C)c1F |  | 76% | inactive | > 50 µM | 61% | > 50 µM | 3.1 | 0.23 µM | > 50 µM | > 50 µM | 3% | 26 µM |  | > 50 µM | IC50 [15]: 0.79 µM
13 | Cc1cc(C[C@H](CCCCNCc2ccc(F)cc2)C(=O)NO)cc(C)c1F |  | 79% | Active | > 50 µM | 100% | > 50 µM | 2.2 | 0.02 µM | > 50 µM | > 50 µM | 18% | 16 µM | Active | > 50 µM | IC50 [15]: 4.65 µM
14 | Cc1cc(C[C@H](CCCCN[C@@H](C)c2ccc(F)cc2)C(=O)NO)cc(C)c1F | 0.49 nM |  |  |  |  |  |  |  |  |  |  |  |  |  | 
15 | Cc1cc(N[C@H](CCCCNCc2ccc(F)cc2)C(=O)NO)cc(C)c1F |  | 38% | Active | > 50 µM | 90% | > 50 µM | 2.3 | 1.35 µM | > 50 µM | > 50 µM | 60% | 61 µM | Active | > 50 µM | IC50 [15]: 1.23 µM
16 | CCC(NCCCC[C@@H](Oc1cc(C)c(F)c(C)c1)C(=O)NO)c1ccc(F)cc1 (mixture of isomers) | 1 nM | 75% | Active | > 50 µM | 38% | > 50 µM | 3.3 |  | > 50 µM | > 50 µM | 7% | 21 µM |  | > 50 µM | 

From ChEMBL document CHEMBL2010758, “Antidotes to anthrax lethal factor intoxication. Part 3: Evaluation of core structures and further modifications to the C2-side chain” (Bioorg Med Chem Lett, 2012)
